Measured values reported in the RNAGym collection of RNA variant scans (doi:10.1126/science.aae0568).
Variants at the floor of the assay were thinned out.

B1: tRNA (parent)
chain: GUUCCGUUGGCGUAAUGGUAACGCGUCUCCCUCCUAAGGAGAAGACUGCGGGUUCGAGUCCCGUACGGAACG

Variants of: B1
Experiment: yeast fitness relative to wild type (ratio to wild type); higher = fitter; tRNA-Arg(CCU), competitive growth, 37 C, YPD
In short: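 Changes in genotype frequencies gave Darwinian fitness relative to wild type. Frequencies were read by 100-nucleotide paired-end sequencing of gene amplicons before and after pooled Saccharomyces cerevisiae strains, carrying tRNA-Arg(CCU) gene variants at the native locus, were competed in YPD at 37°C for 24 hours in six replicates. A genotype was kept only with ≥ 100 starting reads, and estimates < 0.5 were set to 0.5.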

Row | Variant | yeast fitness
1 | U13G U16A C24U G44A C49G | ≤ 0.5
2 | C11U G12A A14G U53C | ≤ 0.5
3 | A14U U64C | 0.71
4 | U35C A65C | 0.807
5 | C4U C11U C34G A40C G51C | 0.534
6 | C5G C11A A14G G25C C29G C60A | ≤ 0.5
7 | G6A C49U | 0.959
8 | U32C A36G G63A | 0.628
9 | G38U G51C | ≤ 0.5
10 | C30U A43U U54A | 0.541
11 | C5U C62U | 1.03
12 | A14G G25C C29A G52A | ≤ 0.5
13 | C11G G51A C60U | 0.79
14 | G23A A36G C55G A69U | 0.567
15 | G6A A36G A43C A69C | ≤ 0.5
16 | A43U C61G | 0.716
17 | G52C A57U A69U | ≤ 0.5
18 | U35C G39A | 0.886
19 | C34A C46A | 0.691
20 | G41C G48C A69C | 0.606
21 | C5U U19C A37G G63C | ≤ 0.5
22 | C24U U26A U28G G48A A57U | ≤ 0.5
23 | G12C G48A C66U | 0.784
24 | G12A A45G C62U | 0.531

Row | Variant | yeast fitness
25 | C4U G68A | 0.856
26 | C24G C27U C33U G50C G63A G68A | 0.528
27 | U8C C30G C46A U47G C49A G52A G58C U64G A65G | ≤ 0.5
28 | U2A C29A | 0.625
29 | U35C G68A | 0.67
30 | A45G A65G | 1.04
31 | C5U G12A | 0.959
32 | A20U A36C C60A | ≤ 0.5
33 | U3C U7A | 0.772
34 | C5G G10C A43U U54C | ≤ 0.5
35 | G9C G23A A43U A57U | 0.561
36 | C11U U13A U16A U54A | 0.711
37 | C5G C24G C30G C31U U35A A36U G44A G63C | 0.966
38 | A21C C31A | 0.725
39 | U16G C22A A57G | ≤ 0.5
40 | G6A C34A C46U A65C | ≤ 0.5
41 | A36G C55A | 0.729
42 | C27G U53C G56A C66U | ≤ 0.5
43 | G6C U19C C22A U35C A69U | ≤ 0.5
44 | U32G G48C A65C | 0.574
45 | A20G C22U U53A | ≤ 0.5
46 | U8C C46U G52A | ≤ 0.5
47 | G44A A57G G58A | 0.695
48 | A14G A69U | 0.921

Row | Variant | yeast fitness
49 | G9A C22A A37U C55G | ≤ 0.5
50 | C30G C33G A70U | 0.532
51 | C46A G63C | 0.995
52 | C5U U7G A40G A57U | ≤ 0.5
53 | U8C C30G C31G C66U | ≤ 0.5
54 | C46G A69U | 1.03
55 | C22G C24G U54A A69U | ≤ 0.5
56 | G10C G41C C62U C66G A70G | ≤ 0.5
57 | U16G G18C U59A A65U | 0.687
58 | C5U G52A G63C | ≤ 0.5
59 | A15C A21U C24U | ≤ 0.5
60 | C5U A14G G67A | 0.642
61 | A42C A45G G51A | ≤ 0.5
62 | U3G C24U C31U | 0.793
63 | C11G C33G | ≤ 0.5
64 | C11A A21C A42C C61U | ≤ 0.5
65 | U3C C31U A45U | 0.718
66 | G12C A15U G25A | 0.696
67 | C46A U47G C49A G52A G58C U64G A65G | ≤ 0.5
68 | C11G U28A G68A | ≤ 0.5
69 | G18A C31G U47C | ≤ 0.5
70 | C30A U35A C61G | ≤ 0.5
71 | C22U C30A C49A C55A C62U C66U | 0.667
72 | A21G G63U | 0.752

Row | Variant | yeast fitness
73 | U8C G12A A45U G48A | ≤ 0.5
74 | C31U G56A | 1.04
75 | C5A G17C A43U U59A | 0.609
76 | C4U U13A C46U U53A | 0.633
77 | C34U U59A | 0.762
78 | C11A C22A C29G A69G | 0.576
79 | A15U A20G U35C G48U C55G | ≤ 0.5
80 | U26C C31A A42U | 0.9
81 | U28A C33U C55G | ≤ 0.5
82 | A15G G25A | 0.87
83 | C30U C33U | 0.669
84 | A37G A69C | 0.97
85 | U16G A21G C31U | 0.985
86 | U32G G39C C62G G68A | ≤ 0.5
87 | U8G A15C | 0.598
88 | U3A C62U U64C | 0.77
89 | C4A A14G A20U C49A | 0.87
90 | G25A A36U | 0.564
91 | U3A A43U | 0.929
92 | G9A U19A U26A C34U | ≤ 0.5
93 | G6A A20U C27A A57U C62A | ≤ 0.5
94 | A15C C33U U47G C49U G52C | ≤ 0.5
95 | A14G A40U A65C | 0.533
96 | C5U A21U G68A | ≤ 0.5

Row | Variant | yeast fitness
97 | C22U G44C G48A G51A | 0.57
98 | U13A U28A C31U G39A A57G | ≤ 0.5
99 | C24U A37U A40U | 0.568
100 | U2C C4A C11U C29U G67A A70U | ≤ 0.5
101 | C24G A36C A40C A42U | ≤ 0.5
102 | U7G C27A A36C A42U U64G | 0.528
103 | A15C C24G A37C C60U | ≤ 0.5
104 | A43U C46G U54A G63A | 0.726
105 | C11A G25A C46G A57U | ≤ 0.5
106 | G6A G10A A43G U47G | 0.761
107 | C27G A40C | 0.575
108 | G9A A36G G67C | 0.664
109 | U26G G68A | 0.824
110 | A15U C24U A43C | 0.573
111 | C29U U47C | 0.923
112 | A15U A43U C55U C60A | 0.69
113 | U13A G58A | 1.06
114 | U7A C22A C31G U32G A42G G52A C62A | ≤ 0.5
115 | U7G A37C | 0.757
116 | C5G C29A G58C U64G | 0.545
117 | C5U C34A C55U | 0.529
118 | C5A A14U C24U A40C | 0.564
119 | C27G A36G G67U | ≤ 0.5
120 | C34A G68C | 0.841

Row | Variant | yeast fitness
121 | U8C G25C C33A | ≤ 0.5
122 | U7A U19A C29A G68C | ≤ 0.5
123 | A15G C31G U35C A37U A57U | ≤ 0.5
124 | G12A U16G G48A G68A | 0.705
125 | A20U G23C U53A C55U | ≤ 0.5
126 | A15G G23C G38C C49U | ≤ 0.5
127 | A43C U47A G58C | 0.689
128 | A20G C24U G68C | 0.573
129 | G9A G17C A45U A65C | 0.583
130 | C27U C66U | 0.955
131 | G10C U26A C49U A65U | 0.553
132 | A21G C55U | 0.704
133 | C5G G25A A42C G68A | ≤ 0.5
134 | A21C A45C C62G A65C | 0.574
135 | U47A U54C | 0.811
136 | C27G G44C A45G U64A | ≤ 0.5
137 | C31U A45U | 1.12
138 | G17A C31A G48C | ≤ 0.5
139 | C5A U26A A42C | ≤ 0.5
140 | U2G C11U G23A C46U U54A | ≤ 0.5
141 | U8A C27U A43U | ≤ 0.5
142 | U26A A40G | 0.657
143 | C46U A69U A70G | 0.761
144 | C11A G25A | 0.572

Row | Variant | yeast fitness
145 | U3G G39A A40G A57U C66U | ≤ 0.5
146 | C27A A69U | 0.846
147 | C4G C49G | 0.682
148 | A14G A43C G52C | ≤ 0.5
149 | A15U G41C G56C | ≤ 0.5
150 | C11U C29U C30G | 0.549
151 | G6A G10A C30U C60G | ≤ 0.5
152 | U3G U26A A70C | 1.27
153 | A20U U26A C62U | 0.542
154 | C34G G41A A42C C66U | ≤ 0.5
155 | G9C C30G A36U C46A | 0.532
156 | U13C C24G C49G | ≤ 0.5
157 | C5G G12A C22A U26C C33G U64A G67C | ≤ 0.5
158 | G6C U13A C34A | ≤ 0.5
159 | G6C C29G C66G | ≤ 0.5
160 | G6A C24U A65C | ≤ 0.5
161 | A36U A42C C55G C61G | ≤ 0.5
162 | C5A U7A A36C G38C C55U C62A | ≤ 0.5
163 | C24U A65U | 0.894
164 | G10A C11A | 0.636
165 | U32A C34A U53C U64A | ≤ 0.5
166 | C5G G17C G25A A40C U59A | 0.54
167 | C30G C31G U32A C66U | 0.527
